What is called Km is the concentration of substrate that gives half-maximal velocity.

From ChEMBL document CHEMBL3352678, “Synthesis and acetylcholinesterase inhibitory activity of Mannich base derivatives flavokawain B” (Bioorg Med Chem Lett, 2014) come the findings set out here.

Compound in data set [1]: COc1cc(OC)c(C(=O)/C=C/c2ccccc2)c(O)c1CN1CCCCC1
Nature of the data set: Inhibition of Sprague-Dawley rat brain AChE using acetylthiocholin iodide as substrate at 2.2 uM by Michaelis-Menten equation. The procedure, abridged:
(§1)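 Kinetic analysis: Km and vmax were determined at several inhibitor concentrations. Ki for the free enzyme came from a linear replot of slope against inhibitor concentration. Ki′ for the enzyme–substrate complex came from a linear replot of intercept against inhibitor concentration.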

Compound in data set [2]: COc1cc(OC)c(C(=O)/C=C/c2ccccc2)c(O)c1CN1CCCCC1
Nature of the data set: Inhibition of Sprague-Dawley rat brain AChE using acetylthiocholin iodide as substrate at 4.4 uM by Michaelis-Menten equation. A digest of the protocol: as §1

B1: Acetylcholinesterase (Rattus norvegicus), P37136 (protein)
chain: MRPPWYPLHTPSLASPLLFLLLSLLGGGARAEGREDPQLLVRVRGGQLRGIRLKAPGGPVSAFLGIPFAEPPVGSRRFMPPEPKRPWSGILDATTFQNVCYQYVDTLYPGFEGTEMWNPNRELSEDCLYLNVWTPYPRPTSPTPVLIWIYGGGFYSGASSLDVYDGRFLAQVEGTVLVSMNYRVGTFGFLALPGSREAPGNVGLLDQRLALQWVQENIAAFGGDPMSVTLFGESAGAASVGMHILSLPSRSLFHRAVLQSGTPNGPWATVSAGEARRRATLLARLVGCPPGGAGGNDTELISCLRTRPAQDLVDHEWHVLPQESIFRFSFVPVVDGDFLSDTPDALINTGDFQDLQVLVGVVKDEGSYFLVYGVPGFSKDNESLISRAQFLAGVRIGVPQASDLAAEAVVLHYTDWLHPEDPAHLRDAMSAVVGDHNVVCPVAQLAGRLAAQGARVYAYIFEHRASTLTWPLWMGVPHGYEIEFIFGLPLDPSLNYTVEERIFAQRLMQYWTNFARTGDPNDPRDSKSPRWPPYTTAAQQYVSLNLKPLEVRRGLRAQTCAFWNRFLPKLLSATDTLDEAERQWKAEFHRWSSYMVHWKNQFDHYSKQERCSDL
As for B1, in data set [1], the Km was 4.18 mM and the Vmax was 0.0288 deltaA/min. Also, in data set [2], the Km was found to be 4.63 mM and the Vmax stood at 0.0212 deltaA/min.
